In the library only some 2.8% were active in any assay of this set; here they are far more common.
HTRA1 inhibitor – inhibitors of human serine peptidase HTRA1. inhibition, % at 5.96 µM. recombinant HTRA1, FP-rhodamine activity-based probe, fluorescence polarization. hit rate 0.5% among 340,000. AID 504803. Q92743; in the data active = inhibition above about 36%;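 also: 0% = enzyme with DMSO and 100% = wells lacking enzyme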
ABHD4 inh – inhibits mouse alpha/beta hydrolase domain 4; Q8VD66; purified mABHD4, FP-Rh probe fluorescence polarization; inhibition, % at 8.92 µM; hit rate 0.54% among 370,000; AID 720543;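 active = inhibition exceeding the mean over every tested compound plus 3 SD, cut at about 30% in these data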;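 also: 0% = plate median of compound wells and 100% = S159A mutant with DMSO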
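system = mouse ABHD4 enzyme, wild type | medium = HEPES pH 7.0, NaCl, Pluronic buffer | also added = FP-Rh probe | incubation = Enzyme–compound pre-incubation 45 min, then probe 60 min, both 25 °C | technique = fluorescence polarization, excitation 525 nm, emission 598 nm, BODIPY TMR filters | controls = S159A mutant high control, sample median low control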
PAFAH1B3 FP inh – PAFAH1B3 (human) inhibition; inhibition, % at 3.39 µM; recombinant PAFAH1B3, FP-rhodamine probe, fluorescence polarization; AID 492972; Q15102; hit rate 0.28% among 340,000;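 active = inhibition above the screen-wide average of all tested compounds plus 3 SD, cut at about 25% in these data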;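 also: 0% = enzyme with DMSO only and 100% = wells lacking PAFAH1B3 protein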
Target sequence (Q15102 whole entry, looked up): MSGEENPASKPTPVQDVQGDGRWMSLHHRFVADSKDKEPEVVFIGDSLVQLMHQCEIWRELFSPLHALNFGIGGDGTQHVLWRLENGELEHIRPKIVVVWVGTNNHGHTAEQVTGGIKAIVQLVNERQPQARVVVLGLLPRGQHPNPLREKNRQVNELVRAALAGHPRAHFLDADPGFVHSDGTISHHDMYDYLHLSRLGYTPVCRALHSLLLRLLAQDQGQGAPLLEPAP
PAFAH1B2 inh – inhibitors of human PAFAH1B2; P68402; recombinant PAFAH1B2, FP-rhodamine activity probe, fluorescence polarization; inhibition, % at 3.39 µM; hit rate 1.2% among 340,000; AID 492953;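 active = inhibition above the mean of all tested compounds plus 3 SD, cut at about 24% in these data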;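 also: 0% = enzyme with DMSO and 100% = wells lacking PAFAH1B2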
Target sequence (P68402 whole entry, looked up): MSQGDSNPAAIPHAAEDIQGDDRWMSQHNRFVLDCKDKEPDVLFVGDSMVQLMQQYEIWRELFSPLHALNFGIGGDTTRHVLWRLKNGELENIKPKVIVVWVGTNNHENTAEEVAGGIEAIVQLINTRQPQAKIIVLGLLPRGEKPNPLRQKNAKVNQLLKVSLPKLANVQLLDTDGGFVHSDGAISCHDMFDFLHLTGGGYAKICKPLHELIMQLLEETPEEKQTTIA
PAFAH2 inh – inhibitors of human PAFAH2; inhibition, % at 3.39 µM; recombinant PAFAH2, FP-rhodamine activity probe, fluorescence polarization; hit rate 0.99% among 340,000; Q99487; AID 492956;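 active = inhibition above the mean over all tested compounds plus 3 SD, cut at about 30% in these data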;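 also: inhibitors block probe labeling of enzyme so polarization drops; 0% = enzyme with DMSO and 100% = wells lacking PAFAH2 protein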
pPAFAH FP inh – inhibitors of human plasma PAF acetylhydrolase (pPAFAH); Q13093; recombinant pPAFAH, FP-rhodamine probe fluorescence polarization; inhibition, % at 3.39 µM; hit rate 1.5% among 330,000; AID 463082;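 active = inhibition above the mean inhibition across the screen plus 3 SD, cut at about 25% in these data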;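 also: inhibitors block binding of the rhodamine activity-based probe so polarization drops; 0% = enzyme with DMSO and 100% = wells lacking pPAFAH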
pPAFAH confirm – confirmation of human plasma PAF acetylhydrolase (pPAFAH) inhibitors; shares compounds with pPAFAH FP inh; recombinant pPAFAH, FP-Rh probe fluorescence polarization; inhibition, % at 3.39 µM; hit rate 72% among 2,300; AID 463230;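 active = mean inhibition of the triplicate above the hit cutoff set for the earlier primary screen, cut at about 25% in these data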;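 also: 0% = enzyme with DMSO and 100% = wells lacking pPAFAH enzyme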
Active calls of the source: *; . = no result shown.

SMILES | HTRA1 inhibitor | ABHD4 inh | PAFAH1B3 FP inh | PAFAH1B2 inh | PAFAH2 inh | pPAFAH FP inh | pPAFAH confirm
CC(C)C(C(=O)O)N1C(=O)/C(=C/C=C/c2ccco2)SC1=S (stereo not drawn) | 30.6 | . | 23.1 | 16.8 | 60.6* | 78.5* | 54.0*
O=S1(=O)N=C(N/N=C/c2ccccn2)c2ccccc21 | 1.9 | -12.4 | 16.5 | 1.3 | 1.8 | 75.8* | 1.9
Cc1[nH]c2ccc(C(=O)OC(C)C(=O)NCc3ccccc3)cc2c1C (stereo not drawn) | -8.2 | -1.2 | 5.7 | 6.0 | -0.1 | 9.5 | .
O=C(O)CN1C(=O)/C(=C\c2cc(Br)ccc2OCc2ccccc2Cl)SC1=S | -111.6 | -16.8 | 8.5 | 2.1 | 24.2 | 45.1* | 74.6*
O=C(CSc1ccc(Cl)cc1)Nc1ccc(C2SCCS2)cc1 | -9.9 | -10.0 | 5.9 | 15.8 | 4.7 | 5.6 | .
CCOc1cc(/C=C(\C#N)c2[nH]nc(N)c2C#N)ccc1O | -1.4 | 7.2 | 11.9 | 7.0 | 3.0 | 37.0* | 15.8
COc1ccc(-n2c(C)c3c(OC)cccc(=O)c3c2C)cc1 | 13.6 | 15.3 | 3.0 | 5.0 | 12.8 | 21.1 | .
CC1=Nc2nc(N3CCCCCC3)c(C#N)c3c4c(nc(c23)N1)N(c1ccc2ccccc2c1)C(=O)C4 | 4.2 | . | 4.4 | 7.1 | 23.2 | 59.1* | 21.7
CC(C)n1nnnc1C1(C)Cn2nccc2C(=O)N1Cc1cccc(C(F)(F)F)c1 (stereo not drawn) | . | 4.8 | . | . | . | . | .
CCCCNC(=O)C[C@H]1C[C@@]2(C(=O)OCC)CCCC3=C2N(CCC3)C1=O | . | 1.9 | . | . | . | . | .
N#CC1=C(N)NC(SCC(=O)c2ccc(Cl)cc2)=C(C#N)C12CCCC2 | -33.2 | 9.2 | 3.2 | 10.5 | 2.6 | 5.7 | .
CN(CC(=O)Nc1ccc(N2CCOCC2)cc1)CC(=O)Nc1ccc(N2CCOCC2)cc1 | 4.1 | -15.2 | 0.3 | 4.0 | 4.2 | 41.7* | 35.0*
COc1ccc(/C=C/S(=O)(=O)NCc2ccccc2)c(CNC(=O)OC(C)(C)C)c1 | . | -10.8 | . | . | . | . | .
COc1cc(NC(=O)Cc2ccccc2)c(C(=O)O)cc1OC | 7.2 | 5.8 | 0.2 | 8.8 | 2.5 | 2.4 | .
CC(C)C(C)NC(=O)COC(=O)C1CCN(S(=O)(=O)c2ccc3c(c2)OCCO3)CC1 (stereo not drawn) | 3.2 | -5.8 | 0.2 | 4.2 | 9.0 | 38.0* | 10.5
C[C@@H]1[C@@H](O)C[C@@]2(C[C@H](O)c3ccccc3O2)O[C@H]1c1ccccc1 | . | 2.6 | . | . | . | . | .
COC(=O)[C@]12C[C@H](CC(=O)NCc3cccc4ccccc34)C(=O)N(Cc3ccc(Cl)cc3Cl)C1=C[C@H](C(C)(C)C)O[C@@H]2C | . | -11.5 | . | . | . | . | .
O=C(/C=C/c1ccco1)NC(=S)Nc1ccc(C(=O)O)cc1 | 12.1 | 25.5 | 13.0 | 1.8 | -0.4 | 38.9* | 6.9
COc1ccc(NS(=O)(=O)c2cccc(C(=O)NN=Cc3cc(Br)c(O)c(Br)c3)c2)cc1 | 23.3 | 0.5 | 8.0 | 10.0 | 28.1 | 60.6* | 68.6*
COC(=O)[C@@]12CCCCC3=C1N(CCC3)C(=O)[C@H]2CC(=O)N1CCCC1 | . | -2.4 | . | . | . | . | .
COc1cc(NC(=O)c2ccccc2)c(C)cc1NC(=O)CSc1nnc(-c2ccco2)n1Cc1ccco1 | . | -2.2 | . | . | . | . | .
N#CCc1nn2c3c(cnc2c1C#N)C(=O)CCC3 | 4.5 | 7.5 | 11.5 | 3.0 | 0.6 | 52.7* | 3.5
COc1ccc(S[C@]2(C(=O)N3CCN(c4ncccn4)CC3)CC(=O)N(c3ccc(OC)cc3)[C@@H]2c2ccc(OC)cc2)cc1 | . | -11.2 | . | . | . | . | .
COc1ccc(C(=O)COC(=O)c2ccc(NC(C)=O)cc2)cc1[N+](=O)[O-] | 4.8 | 5.2 | 2.9 | -0.3 | 12.1 | 3.1 | .
COC(=O)C1CN(Cc2ccc(OC)cc2)CCS(=O)(=O)N1Cc1ccc(F)cc1 (stereo not drawn) | . | -1.5 | . | . | . | . | .
SMILES | HTRA1 inhibitor | ABHD4 inh | PAFAH1B3 FP inh | PAFAH1B2 inh | PAFAH2 inh | pPAFAH FP inh | pPAFAH confirm
O=C1NC(=S)S/C1=C\c1ccc(SCc2ccccc2)o1 | -32.3 | -16.4 | 9.0 | 70.9* | 21.4 | 40.1* | 58.1*
O=C(Nc1ccccc1)ON=C1c2ccccc2-c2ccccc21 | -7.7 | -16.6 | 20.6 | 6.0 | -1.7 | -6.6 | .
C/C(=N\NC(=O)c1cc2ccccc2cc1O)c1cccs1 | 26.6 | 13.7 | 15.8 | 6.0 | 9.0 | 51.6* | 4.2
O=C(CCCN1C(=O)/C(=C/c2ccco2)SC1=S)Nc1cccc(C(=O)O)c1 | 14.2 | 28.9 | 5.1 | 7.4 | 11.2 | 50.2* | 5.0
Cc1cccc(C)c1-n1cccc1/C=C1\SC(=S)N(c2cccc(C(=O)O)c2)C1=O | -144.9 | -20.4 | -5.2 | 0.2 | -11.6 | 50.2* | 50.9*
O=C1C[C@@H](c2ccccc2)N=C2N(CC3CC3)C/C(=C/c3ccccc3)N12 | . | 3.9 | . | . | . | . | .
Cc1cccc(C)c1NC(=O)CN1C(=O)S/C(=C\c2cccn2-c2cccc(C(=O)O)c2)C1=O | -10.6 | 8.0 | 2.5 | 2.8 | 12.2 | 2.2 | .
COc1ccc(N2CCN(C(=O)c3ccc(C(C)(C)C)cc3)CC2)cc1 | 2.6 | 5.8 | -1.4 | -0.9 | -2.5 | 7.2 | .
CCCCCC(=O)Cc1cc(O)cc2c1C(=O)Oc1cc(O)c(C(=O)O)c(CCCCC)c1O2 | . | . | . | . | . | 43.1* | 59.3*
COc1ccc2[nH]c(=O)c(CN(C3CCCCC3)C(c3nnnn3Cc3ccco3)C(C)C)cc2c1 (stereo not drawn) | -20.8 | . | -6.1 | -0.8 | -0.4 | 36.5* | 27.7*
CCN(CC)c1ccc(NS(=O)(=O)c2ccc(-c3ccc(=O)[nH]n3)o2)c(C)c1 | 14.3 | 20.4 | 2.4 | 6.0 | 10.1 | 68.2* | 49.7*
O=C1/C(=C/c2ccco2)Oc2c1ccc(O)c2CN1CCCCC1 | 6.4 | 20.5 | 17.0 | 4.4 | 9.9 | 36.6* | 7.7
COc1ccc2c(c1)CCCN2C(=O)C1CCCN(S(=O)(=O)c2cccc3ccccc23)C1 (stereo not drawn) | . | 4.3 | . | . | . | . | .
CCOC(=O)N1CCN(C(=O)C[C@H]2C[C@@]3(C(=O)OC)C(=C[C@H](COCc4ccccc4)O[C@@H]3C)N(Cc3cccc4ccccc34)C2=O)CC1 | . | -4.4 | . | . | . | . | .
CSCCCNC(=O)c1cn(C(C)c2ccccc2)nn1 (stereo not drawn) | . | -1.4 | . | . | . | . | .
